ChEMBL document CHEMBL1137387, “Structural determinants of opioid activity in derivatives of 14-aminomorphinones: effects of changes to the chain linking of the C14-amino group to the aryl ring” (J Med Chem, 2006)
The source made the active and inactive calls. The calls are words filed in the database; no cut-off is given here.

Experiments:
Mu-type opioid receptor [1] = biological target: T1, Mu-type opioid receptor (Homo sapiens, UniProt P35372); assay: Activity at human recombinant mu opioid receptor expressed in CHO cells assessed as stimulation of [35S]GTP-gamma-S binding relative to DAMGO; format: functional, cell-based
T1 sequence (P35372 whole entry): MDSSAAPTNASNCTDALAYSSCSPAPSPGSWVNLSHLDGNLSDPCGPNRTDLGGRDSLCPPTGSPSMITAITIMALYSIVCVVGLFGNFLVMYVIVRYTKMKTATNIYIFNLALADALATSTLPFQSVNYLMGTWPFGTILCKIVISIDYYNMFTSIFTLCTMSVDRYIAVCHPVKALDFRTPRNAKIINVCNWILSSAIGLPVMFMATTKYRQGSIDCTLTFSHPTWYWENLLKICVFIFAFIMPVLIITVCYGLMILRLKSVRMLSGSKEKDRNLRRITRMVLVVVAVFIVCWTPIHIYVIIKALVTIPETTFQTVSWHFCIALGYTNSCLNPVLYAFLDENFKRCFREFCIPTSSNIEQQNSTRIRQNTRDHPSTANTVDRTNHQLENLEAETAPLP
Method in brief: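 Membranes of CHO cells transfected with recombinant human MOR were assayed for stimulation of [35S]GTPγS binding. Efficacy is expressed against the standard DAMGO. Values are means of five or six experiments.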

[2] = biological target: T2, Delta-type opioid receptor (Homo sapiens, UniProt P41143); assay: Displacement of [3H]Cl-DPDPE from human recombinant delta opioid receptor expressed in CHO cells; format: cell-based
T2 sequence (P41143 whole entry): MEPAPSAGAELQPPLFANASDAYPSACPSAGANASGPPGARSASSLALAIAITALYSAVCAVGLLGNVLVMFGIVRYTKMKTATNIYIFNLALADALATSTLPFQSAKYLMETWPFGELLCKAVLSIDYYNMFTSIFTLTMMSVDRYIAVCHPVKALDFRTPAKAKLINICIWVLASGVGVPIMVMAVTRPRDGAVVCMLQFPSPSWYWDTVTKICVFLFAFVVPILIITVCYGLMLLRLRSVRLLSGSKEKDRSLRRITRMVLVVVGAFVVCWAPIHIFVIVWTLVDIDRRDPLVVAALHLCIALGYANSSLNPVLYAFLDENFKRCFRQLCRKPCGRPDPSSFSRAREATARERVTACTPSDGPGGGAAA

[3] = biological target: T3, Kappa-type opioid receptor (Homo sapiens, UniProt P41145); assay: Displacement of [3H]U-69593 from human recombinant kappa opioid receptor expressed in CHO cells; format: cell-based
T3 sequence (P41145 whole entry): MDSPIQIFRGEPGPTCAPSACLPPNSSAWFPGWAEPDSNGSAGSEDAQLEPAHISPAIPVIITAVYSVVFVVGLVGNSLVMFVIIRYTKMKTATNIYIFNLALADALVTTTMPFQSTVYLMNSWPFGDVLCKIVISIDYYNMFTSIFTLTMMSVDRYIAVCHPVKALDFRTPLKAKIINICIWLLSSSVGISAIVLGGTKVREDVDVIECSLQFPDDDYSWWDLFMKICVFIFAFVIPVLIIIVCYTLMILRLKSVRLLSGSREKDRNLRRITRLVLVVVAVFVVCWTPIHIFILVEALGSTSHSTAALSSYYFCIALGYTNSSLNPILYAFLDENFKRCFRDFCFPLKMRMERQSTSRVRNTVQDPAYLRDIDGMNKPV

[4] = biological target: T2, Delta-type opioid receptor; assay: Activity at human recombinant delta opioid receptor expressed in CHO cells assessed as stimulation of [35S]GTP-gamma-S binding; format: functional, cell-based
Mu-type opioid receptor [5] = biological target: T1, Mu-type opioid receptor; assay: Displacement of [3H]DAMGO from human recombinant mu opioid receptor expressed in CHO cells; format: cell-based
Method in brief: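 Competition binding used membranes of CHO cells transfected with recombinant human MOR, with [3H]DAMGO as the selective radioligand. Affinity is reported as Ki (nM).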

Mu-type opioid receptor [6] = biological target: T1, Mu-type opioid receptor; assay: Inhibition of DAMGO-stimulated [35S]GTP-gamma-S binding to mu opioid receptor expressed in C6 cells at 100 nM; format: functional, cell-based
Method in brief: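 C6 membranes expressing MOR were preincubated with ligand (100 nM) or vehicle in Tris-HCl buffer for 1 h at 25 °C. They were then centrifuged, resuspended, held at 37 °C to dissociate weakly bound ligand, recentrifuged and washed twice more. Washed membranes (15 µg) were incubated 1 h at 25 °C with increasing DAMGO and buffered [35S]GTPγS, giving DAMGO concentration–effect curves.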

[7] = biological target: Opioid receptor (mu and kappa) (Cavia porcellus) (UniProt P41144+P97266); assay: Selectivity for guinea pig mu opioid receptor over kappa opioid receptor; format: protein assay
Chain of Opioid receptor (mu and kappa) (Cavia porcellus) (P41144 whole entry, looked up): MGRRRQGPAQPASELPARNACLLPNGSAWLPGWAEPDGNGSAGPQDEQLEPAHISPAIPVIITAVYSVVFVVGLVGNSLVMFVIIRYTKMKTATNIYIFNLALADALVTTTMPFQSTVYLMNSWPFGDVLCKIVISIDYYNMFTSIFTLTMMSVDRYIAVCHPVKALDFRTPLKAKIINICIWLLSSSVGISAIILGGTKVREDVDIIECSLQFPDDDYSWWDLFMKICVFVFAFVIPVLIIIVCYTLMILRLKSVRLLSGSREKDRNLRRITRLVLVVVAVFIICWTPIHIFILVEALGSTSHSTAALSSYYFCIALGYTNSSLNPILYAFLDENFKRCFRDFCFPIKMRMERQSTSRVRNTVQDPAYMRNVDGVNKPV
Chain of Opioid receptor (mu and kappa) (Cavia porcellus) (P97266 whole entry, looked up): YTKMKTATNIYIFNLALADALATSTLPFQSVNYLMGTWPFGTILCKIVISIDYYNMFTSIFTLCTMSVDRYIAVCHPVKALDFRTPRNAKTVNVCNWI

Mu-type opioid receptor [8] = biological target: Mu-type opioid receptor (Cavia porcellus, UniProt P97266); assay: Displacement of [3H]DAMGO from mu opioid receptor in guinea pig brain homogenate; format: tissue-based
Chain of Mu-type opioid receptor (Cavia porcellus, UniProt P97266) (P97266 whole entry): as the sequence (P97266 whole entry, looked up) above

[9] = biological target: Kappa-type opioid receptor (Cavia porcellus, UniProt P41144); assay: Displacement of [3H]U-69593 from kappa opioid receptor in guinea pig brain homogenate; format: tissue-based
Chain of Kappa-type opioid receptor (Cavia porcellus, UniProt P41144) (P41144 whole entry): as the sequence (P41144 whole entry, looked up) above

Cavia porcellus = species on record: Cavia porcellus; assay: Selectivity for guinea pig mu opioid receptor over delta opioid receptor
Mus musculus = assay: Agonist activity in mouse tail withdrawal assay at 1 mg/kg relative to morphine; format: functional
Method in brief: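 Antinociception in mice was measured as tail withdrawal from 50 °C water, with a test dose of 1 mg/kg compared against morphine. In a separate arm, the morphine antinociceptive dose–effect curve was determined after 24 h pretreatment to probe delayed MOR antagonism.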

[10] = biological target: T2, Delta-type opioid receptor; assay: Displacement of [3H]diprenorphine from human recombinant delta opioid receptor expressed in C6 cells; format: cell-based
[11] = biological target: T3, Kappa-type opioid receptor; assay: Displacement of [3H]diprenorphine from human recombinant kappa opioid receptor expressed in C6 cells; format: cell-based
Mu-type opioid receptor [12] = biological target: T1, Mu-type opioid receptor; assay: Displacement of [3H]diprenorphine from human mu opioid receptor expressed in C6 cells; format: cell-based

| Compound | Ki [2] | Ki [3] | IC50 [4] | Ki (Mu-type opioid receptor [5]) | Activity (Mu-type opioid receptor [1]; filed as antagonist) | other results |
| --- | --- | --- | --- | --- | --- | --- |
| O=C1CC[C@@]2(NCCc3ccc(Cl)cc3)[C@H]3Cc4ccc(O)c5c4[C@@]2(CCN3CC2CC2)[C@H]1O5 | 1.91 nM | 1.53 nM | 1.59 nM | 0.86 nM |  | Efficacy (Mu-type opioid receptor [1]): 34%; Activity (Mu-type opioid receptor [1]; filed as partial agonist): Partial agonist |
| COc1ccc2c3c1O[C@H]1C(=O)CC[C@@]4(NCC/C=C/c5ccc(Cl)cc5)[C@@H](C2)N(CC2CC2)CC[C@]314 | 24.8 nM | 33.5 nM | 148 nM | 1.15 nM | Antagonist |  |
| O=C(/C=C/c1ccc(Cl)cc1)N[C@@]12CCC(=O)[C@@H]3Oc4c(O)ccc5c4[C@@]31CCN(CC1CC1)[C@@H]2C5 [CLOCINNAMOX] |  |  | 0.19 nM |  | Antagonist | Activity (Mu-type opioid receptor [6]): Active |
| COc1ccc2c3c1O[C@H]1C(=O)CC[C@@]4(NCCc5ccc(Cl)cc5)[C@@H](C2)N(CC2CC2)CC[C@]314 | 33.8 nM | 13.1 nM | 63 nM | 1.33 nM |  | Efficacy (Mu-type opioid receptor [1]): 39%; Activity (Mu-type opioid receptor [1]; filed as partial agonist): Partial agonist |
| O=C(CCCc1ccc(Cl)cc1)N[C@@]12CCC(=O)[C@@H]3Oc4c(O)ccc5c4[C@@]31CCN(CC1CC1)[C@@H]2C5 | 3.85 nM | 2.95 nM | 1.37 nM | 1.34 nM | Antagonist |  |
| COc1ccc2c3c1O[C@H]1C(=O)CC[C@@]4(NC(=O)CCc5ccc(Cl)cc5)[C@@H](C2)N(CC2CC2)CC[C@]314 |  |  | 0.76 nM |  | Antagonist | Ratio Ki [7]: 27.1; Ki (Mu-type opioid receptor [8]): 0.24 nM; Ki [9]: 6.5 nM; Ratio Ki (Cavia porcellus): 21.2 |
| COc1ccc2c3c1O[C@H]1C(=O)CC[C@@]4(NC(=O)CCCc5ccc(Cl)cc5)[C@@H](C2)N(CC2CC2)CC[C@]314 | 89.4 nM | 7.51 nM | 79.9 nM | 3.88 nM | Antagonist |  |
| COc1ccc2c3c1O[C@H]1C(=O)CC[C@@]4(NC/C=C/c5ccc(Cl)cc5)[C@@H](C2)N(CC2CC2)CC[C@]314 |  |  |  |  |  | Ratio Ki [7]: 76.6; Ki (Mu-type opioid receptor [8]): 0.7 nM; Ki [9]: 53.6 nM; Ratio Ki (Cavia porcellus): 63.6 |
| O=C(CCc1ccc(Cl)cc1)N[C@@]12CCC(=O)[C@@H]3Oc4c(O)ccc5c4[C@@]31CCN(CC1CC1)[C@@H]2C5 |  |  | 0.03 nM |  | Antagonist | Ratio Ki [7]: 16.2; Ki (Mu-type opioid receptor [8]): 0.04 nM; Ki [9]: 0.65 nM; Ratio Ki (Cavia porcellus): 15 |
| O=C(C/C=C/c1ccc(Cl)cc1)N[C@@]12CCC(=O)[C@@H]3Oc4c(O)ccc5c4[C@@]31CCN(CC1CC1)[C@@H]2C5 | 3.25 nM | 4.94 nM | 1.7 nM | 1.87 nM | Antagonist |  |
| COc1ccc2c3c1O[C@H]1C(=O)CC[C@@]4(NCCCCc5ccc(Cl)cc5)[C@@H](C2)N(CC2CC2)CC[C@]314 | 55.9 nM | 41.5 nM | 61.1 nM | 2.23 nM | Antagonist |  |
| O=C1CC[C@@]2(NCCCc3ccc(Cl)cc3)[C@H]3Cc4ccc(O)c5c4[C@@]2(CCN3CC2CC2)[C@H]1O5 |  |  | 0.02 nM |  | Antagonist | Ratio Ki [7]: 14.6; Ki (Mu-type opioid receptor [8]): 0.13 nM; Ki [9]: 1.9 nM; Ratio Ki (Cavia porcellus): 8.5 |
| COc1ccc2c3c1O[C@H]1C(=O)CC[C@@]4(NC/C=C/Cc5ccc(Cl)cc5)[C@@H](C2)N(CC2CC2)CC[C@]314 | 94.9 nM | 25.9 nM | 96.8 nM | 6.76 nM | Antagonist |  |
| O=C1CC[C@@]2(NCCCCc3ccc(Cl)cc3)[C@H]3Cc4ccc(O)c5c4[C@@]2(CCN3CC2CC2)[C@H]1O5 | 2.18 nM | 5.27 nM | 0.67 nM | 0.96 nM | Antagonist |  |
| COc1ccc2c3c1O[C@H]1C(=O)CC[C@@]4(NCCCc5ccc(Cl)cc5)[C@@H](C2)N(CC2CC2)CC[C@]314 |  |  | 1.66 nM |  | Antagonist | Ratio Ki [7]: 133; Ki (Mu-type opioid receptor [8]): 0.59 nM; Ki [9]: 78.6 nM; Ratio Ki (Cavia porcellus): 53 |
| COc1ccc2c3c1O[C@H]1C(=O)CC[C@@]4(NC(=O)/C=C/Cc5ccc(Cl)cc5)[C@@H](C2)N(CC2CC2)CC[C@]314 | 242 nM | 25.2 nM |  | 8.07 nM | Antagonist |  |
| COc1ccc2c3c1O[C@H]1C(=O)CC[C@@]4(NC(=O)C/C=C/c5ccc(Cl)cc5)[C@@H](C2)N(CC2CC2)CC[C@]314 | 104 nM | 21.5 nM | 118 nM | 8.19 nM | Antagonist |  |
| COc1ccc2c3c1O[C@H]1C(=O)CC[C@@]4(NC(=O)/C=C/c5ccc(Cl)cc5)[C@@H](C2)N(CC2CC2)CC[C@]314 |  |  | 7.16 nM |  | Antagonist |  |
| COc1ccc2c3c1O[C@H]1C(=O)CC[C@@]4(O)[C@@H](C2)N(CC2CC2)CC[C@]314 | 272 nM | 128 nM | 1000 nM | 85.6 nM | Antagonist |  |
| O=C(Cc1ccc(Cl)cc1)N[C@@]12CCC(=O)[C@@H]3Oc4c(O)ccc5c4[C@@]31CCN(CC1CC1)[C@@H]2C5 | 1.51 nM | 1 nM | 2.41 nM | 0.73 nM |  | Efficacy (Mu-type opioid receptor [1]): 29%; Activity (Mu-type opioid receptor [1]; filed as partial agonist): Partial agonist; Activity (Mus musculus): 10 |
| O=C1CC[C@@]2(NCC/C=C/c3ccc(Cl)cc3)[C@H]3Cc4ccc(O)c5c4[C@@]2(CCN3CC2CC2)[C@H]1O5 | 2.1 nM | 3.69 nM | 1.17 nM | 1 nM | Antagonist |  |
| O=C1CC[C@@]2(NC/C=C/Cc3ccc(Cl)cc3)[C@H]3Cc4ccc(O)c5c4[C@@]2(CCN3CC2CC2)[C@H]1O5 | 6.65 nM | 3.72 nM | 3.35 nM | 1.89 nM | Antagonist |  |
| COc1ccc2c3c1O[C@H]1C(=O)CC[C@@]4(NC(=O)Cc5ccc(Cl)cc5)[C@@H](C2)N(CC2CC2)CC[C@]314 | 51.9 nM | 2.59 nM | 88.7 nM | 2.64 nM |  | Efficacy (Mu-type opioid receptor [1]): 39%; Activity (Mu-type opioid receptor [1]; filed as partial agonist): Partial agonist |
| O=C1CC[C@@]2(NC/C=C/c3ccc(Cl)cc3)[C@H]3Cc4ccc(O)c5c4[C@@]2(CCN3CC2CC2)[C@H]1O5 |  |  |  |  |  | Ki [10]: 0.63 nM; Ki [11]: 0.91 nM; Ki (Mu-type opioid receptor [12]): 0.32 nM |
